Data: ChEMBL document CHEMBL1949649, “5-sulfonyl-benzimidazoles as selective CB2 agonists-part 2” (Bioorg Med Chem Lett, 2012)
pEC50: −log10 of the molar value.

How the values were obtained:
Cannabinoid receptor 2 = Cannabinoid receptor 2 (Homo sapiens, UniProt P34972); experiment: Agonist activity at human CB2 receptor; format: functional
[1] = Drug metabolism in human liver microsomes after 15 mins; format: ADME, Microsome; conditions: read-out: Drug metabolism
Cannabinoid receptor 1 = Cannabinoid receptor 1 (Homo sapiens, UniProt P21554); experiment: Agonist activity at human CB1 receptor; format: functional
Sequence of Cannabinoid receptor 1 (P21554 whole entry): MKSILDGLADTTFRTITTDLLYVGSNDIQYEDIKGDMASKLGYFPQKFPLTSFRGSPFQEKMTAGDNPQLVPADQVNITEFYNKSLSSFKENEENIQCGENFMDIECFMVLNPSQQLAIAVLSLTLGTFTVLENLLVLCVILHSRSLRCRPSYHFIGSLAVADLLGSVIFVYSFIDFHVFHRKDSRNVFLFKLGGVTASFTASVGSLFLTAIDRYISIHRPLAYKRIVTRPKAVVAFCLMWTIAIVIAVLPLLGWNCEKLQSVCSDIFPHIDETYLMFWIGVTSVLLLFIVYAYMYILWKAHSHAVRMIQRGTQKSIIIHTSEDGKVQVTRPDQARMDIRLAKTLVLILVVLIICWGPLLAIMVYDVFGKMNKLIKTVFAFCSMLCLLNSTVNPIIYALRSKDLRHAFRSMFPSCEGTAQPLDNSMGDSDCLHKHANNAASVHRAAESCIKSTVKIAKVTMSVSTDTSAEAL

Rattus norvegicus [2] = experiment: Toxicity in rat assessed as decrease in body temperature at 10 mg/kg, ip by modified tetrad test; format: organism-based; set-up: dose 10 mg/kg, route intraperitoneal; conditions: in vivo
Rattus norvegicus [3] = experiment: Toxicity in rat chronic constriction injury-induced neuropathic pain model assessed as tolerance at 40 mg/kg/day, sc after 5 to 8 days; format: organism-based; set-up: route subcutaneous; conditions: in vivo
Procedure, shortened: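 Chronic constriction injury of rats (n = 7 per group); daily subcutaneous dosing over repeated days, with morphine as comparator. Cold allodynia read as lifting on a cold plate at 0 °C for 4 min.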

[4] = Kinetic solubility of the compound at pH 7.4; format: physicochemical; conditions: buffer, read-out: Kinetic_solubility

Sequence of Cannabinoid receptor 2 (P34972 whole entry): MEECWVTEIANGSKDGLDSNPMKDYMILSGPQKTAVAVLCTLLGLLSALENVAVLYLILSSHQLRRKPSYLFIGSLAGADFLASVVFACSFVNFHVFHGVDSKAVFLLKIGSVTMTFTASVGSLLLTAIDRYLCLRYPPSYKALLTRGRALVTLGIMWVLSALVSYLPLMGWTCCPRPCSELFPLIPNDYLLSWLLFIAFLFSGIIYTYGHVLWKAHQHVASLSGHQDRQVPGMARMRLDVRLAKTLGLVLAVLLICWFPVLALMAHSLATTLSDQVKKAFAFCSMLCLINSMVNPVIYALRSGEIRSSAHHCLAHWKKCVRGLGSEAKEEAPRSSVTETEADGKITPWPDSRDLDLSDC

| Compound | pEC50 (Cannabinoid receptor 2) | metabolised at 0.25 h [1] [%] | pEC50 (Cannabinoid receptor 1) | other results |
| --- | --- | --- | --- | --- |
| COCCOc1cc(S(=O)(=O)c2ccc3c(c2)nc(C(C)(C)C)n3CC2CCOCC2)ccn1 | 8.89 | 53 | – | – |
| COCCCNc1cc(S(=O)(=O)c2ccc3c(c2)nc(C(C)(C)C)n3CC2CCOCC2)ccn1 | 9.10 | 99 | – | – |
| CC(C)(C)c1nc2cc(S(=O)(=O)c3ccnc(OCCCO)c3)ccc2n1CC1CCOCC1 | 8.92 | 40 | – | – |
| CC(C)(C)c1nc2cc(S(=O)(=O)CC3CC3)ccc2n1CC1CCS(=O)(=O)CC1 | 8.08 | 2 | 5.57 | – |
| CC(C)(C)c1nc2cc(S(=O)(=O)CCCC(F)(F)F)ccc2n1CC1CCN(C=O)CC1 | – | 17 | 5.25 | – |
| CC(=O)N1CCC(Cn2c(C(C)(C)C)nc3cc(S(=O)(=O)CCCO)ccc32)CC1 | – | – | < 5.00 | – |
| COCC(=O)N1CCC(Cn2c(C(C)(C)C)nc3cc(S(=O)(=O)CCCC(F)(F)F)ccc32)CC1 | – | – | < 5.00 | – |
| CC(C)(C)c1nc2cc(S(=O)(=O)c3nccs3)ccc2n1CC1CCN(C=O)CC1 | 8.08 | – | 6.49 | Activity (Rattus norvegicus [2]): Toxic |
| CN1CC[C@]23c4c5ccc(O)c4O[C@H]2[C@@H](O)C=C[C@H]3[C@H]1C5 [MORPHINE] | – | – | – | Activity (Rattus norvegicus [3]): Non-toxic |
| CC(=O)N1CCC(Cn2c(C(C)(C)C)nc3cc(S(=O)(=O)c4ccncc4)ccc32)CC1 | 8.34 | 29 | < 5.00 | – |
| CC(C)(C)c1nc2cc(S(=O)(=O)CC3CC3)ccc2n1CC1CCN(C=O)CC1 | – | 16 | 5.60 | – |
| COC(=O)N1CCC(Cn2c(C(C)(C)C)nc3cc(S(=O)(=O)CCCC(F)(F)F)ccc32)CC1 | – | 54 | < 5.00 | – |
| CCOc1cc(S(=O)(=O)c2ccc3c(c2)nc(C(C)(C)C)n3CC2CCOCC2)ccn1 | – | 48 | 5.89 | solubility kinetic [4]: < 1 µM |
| CC(C)(C)c1nc2cc(S(=O)(=O)CCCC(F)(F)F)ccc2n1CC1CCN(C(=O)C(F)(F)F)CC1 | – | 20 | < 5.00 | – |
| CCS(=O)(=O)c1ccc2c(c1)nc(C(C)(C)C)n2CC1CCS(=O)(=O)CC1 | 7.55 | – | < 5.00 | – |
